Values after ≈ are worked out from the molar mass of the structure shown. Numbered stars: 1 amine (or outer) side, 2 acyl side, 3 side chain; on linkers, the order of the positions; unused ones are H or OH. Bridge positions count the residues as written; N and C are the ends. Square brackets hold non-standard residues; d marks the D form. Peptide text beside a SMILES is read from it. * marks the point of attachment. hTyr(3S-OH,4S-OH,3'-OSO3H) = N[C@H](C(=O)O)[C@H](O)[C@@H](O)c1ccc(O)c(OS(=O)(=O)O)c1; pTerphenylCO(4''-OnC5H11) = CCCCCOc1ccc(-c2ccc(-c3ccc(C(=O)*)cc3)cc2)cc1; Orn(4R-OH,5R-OH) = O=C([C@H](C[C@@H](O)[C@@H](O)N[*:3])N[*:1])[*:2]; hTyr(3S-OH,4S-OH) = N[C@H](C(=O)O)[C@H](O)[C@@H](O)c1ccc(O)cc1; Pro(3S-OH,4S-Me) = C[C@H]1CN[C@H](C(=O)O)[C@H]1O; X1 = CCCCCOc1ccc(-c2cc(-c3ccc(C(=O)*)cc3)no2)cc1; Gln(3R-OH) = NC(=O)C[C@@H](O)[C@H](N)C(=O)O; Hyp = O=C(O)[C@@H]1C[C@@H](O)CN1
How the values were obtained:
Candida albicans [1] = experiment: Selectivity ratio of Ki for Candida albicans 89 1,3-beta-D-glucan synthase subunit FKS1p C1934A mutant to Ki for Candida albicans SC5314 wild type 1,3-beta-D-glucan synthase subunit FKS1p
Candida albicans [2] = experiment: Selectivity ratio of Ki for Candida albicans 85 1,3-beta-D-glucan synthase subunit FKS1p C1934T mutant to Ki for Candida albicans SC5314 wild type 1,3-beta-D-glucan synthase subunit FKS1p
Candida albicans [3] = experiment: Activity at Candida albicans 3107 1,3-beta-D-glucan synthase subunit FKS1p
Outline: (§1)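 Glucan synthase from cells grown at 37°C with vigorous shaking to early stationary phase in YPD. Membrane enzyme enriched by product entrapment. Serial echinocandin dilutions; ANF controls held 1% DMSO. Reaction started by adding enzyme, run 60 min at 25°C in a filtration polymerization assay, stopped on ice. IC50 from a variable-slope sigmoidal fit; means of three repetitions on separate days.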

[4] = Inhibition of Candida albicans SC5314 1,3-beta-D-glucan synthase subunit FKS1p
Outline: (§2)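 Enzyme is product-entrapped 1,3-β-D-glucan synthase, enriched from membranes of each strain grown at 37°C with shaking in YPD broth to early stationary phase. Filtration polymerization assay uses [3H]UDPG, started by adding enzyme and run 60 min at 25°C. Echinocandins are added as serial dilutions, with 1% DMSO controls for anidulafungin. IC50 is from a variable-slope sigmoidal fit; values are triplicate arithmetic means.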

Candida albicans [5] = experiment: Selectivity ratio of Ki for Candida albicans 177 1,3-beta-D-glucan synthase subunit FKS1p T1922C mutant to Ki for Candida albicans SC5314 wild type 1,3-beta-D-glucan synthase subunit FKS1p
Candida albicans [6] = experiment: Antimicrobial activity against Candida albicans 36082 by M27-A3 method; assay type: functional
Outline: (§3)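 Broth microdilution per CLSI M27-A3 in RPMI 1640, with and without 50% human serum, in triplicate. C. krusei ATCC 6258 and C. parapsilosis ATCC 22019 served as quality-control strains. MIC reported as arithmetic mean of three repetitions on separate days.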

Candida albicans [7] = experiment: Selectivity ratio of Ki for Candida albicans 5415 1,3-beta-D-glucan synthase subunit FKS1p T1933C mutant to Ki for Candida albicans SC5314 wild type 1,3-beta-D-glucan synthase subunit FKS1p
Candida albicans [8] = experiment: Antimicrobial activity against Candida albicans 3795 by M27-A3 method; assay type: functional; outline: as §3
Candida albicans [9] = experiment: Activity at Candida albicans 149 1,3-beta-D-glucan synthase subunit FKS1p G1942T mutant
Outline: (§4)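 Product-entrapped 1,3-β-D-glucan synthase from cells grown in YPD at 37°C to early stationary phase. Wells held 50 mM HEPES pH 7.5, 10% glycerol, 1.5 mg/ml BSA, 25 mM KF, 1 mM EDTA, 25 μM GTP-γ-S, 1 μg enzyme and [3H]UDPG (0.015–2 mM). Reactions ran 60 min at 25°C. Vmax and Km came from Lineweaver-Burke plots, in triplicate.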

Candida albicans [10] = experiment: Activity at Candida albicans 90028 1,3-beta-D-glucan synthase subunit FKS1p; outline: as §1
Candida albicans [11] = experiment: Antimicrobial activity against Candida albicans 149 harboring FKS1 G1942T mutant gene and FKS1 hotspot1 D648Y mutant gene by M27-A3 method; assay type: functional
Outline: (§5)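 Broth microdilution per CLSI M27-A3 in RPMI 1640, done in triplicate on three separate days. Each strain was tested with and without 50% human serum. C. krusei ATCC 6258 and C. parapsilosis ATCC 22019 served as QC strains. Arithmetic means are reported, and geometric means were used for comparison.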

Candida albicans [12] = experiment: Antimicrobial activity against Candida albicans 3107 by M27-A3 method in presence of 50% human serum; assay type: functional; outline: as §5
Candida albicans [13] = experiment: Selectivity ratio of Ki for Candida albicans 121 1,3-beta-D-glucan synthase subunit FKS1p G4082A mutant to Ki for Candida albicans SC5314 wild type 1,3-beta-D-glucan synthase subunit FKS1p
Candida albicans [14] = experiment: Selectivity ratio of Ki for Candida albicans 149 1,3-beta-D-glucan synthase subunit FKS1p G1942T mutant to Ki for Candida albicans SC5314 wild type 1,3-beta-D-glucan synthase subunit FKS1p
[15] = Inhibition of Candida albicans 177 1,3-beta-D-glucan synthase subunit FKS1p T1922C mutant; outline: as §2
Candida albicans [16] = experiment: Antimicrobial activity against Candida albicans 194 harboring FKS1 C1934T/G4082R mutant gene and FKS1 hotspot1 S645F mutant gene and FKS1 hotspot2 R1361R/H mutant gene by M27-A3 method in presence of 50% human serum; assay type: functional; outline: as §5
[17] = Inhibition of Candida albicans A15 1,3-beta-D-glucan synthase subunit FKS1p T1933Y mutant; outline: as §2
Candida albicans [18] = experiment: Activity at Candida albicans 36082 1,3-beta-D-glucan synthase subunit FKS1p; outline: as §1
Candida albicans [19] = experiment: Activity at Candida albicans 3795 1,3-beta-D-glucan synthase subunit FKS1p; outline: as §1
Candida albicans [20] = experiment: Antimicrobial activity against Candida albicans A15-10 harboring FKS1 T1933C mutant gene and FKS1 hotspot1 S645P mutant gene by M27-A3 method; assay type: functional; outline: as §5
Candida albicans [21] = experiment: Antimicrobial activity against Candida albicans SC5314 by M27-A3 method in presence of 50% human serum; assay type: functional; outline: as §5
Candida albicans [22] = experiment: Selectivity ratio of Ki for Candida albicans 194 1,3-beta-D-glucan synthase subunit FKS1p C1934T/G4082R mutant to Ki for Candida albicans SC5314 wild type 1,3-beta-D-glucan synthase subunit FKS1p
Candida albicans [23] = experiment: Antimicrobial activity against Candida albicans 3795 by M27-A3 method in presence of 50% human serum; assay type: functional; outline: as §5
Candida albicans [24] = experiment: Selectivity ratio of Ki for Candida albicans 122 1,3-beta-D-glucan synthase subunit FKS1p C1946A mutant to Ki for Candida albicans SC5314 wild type 1,3-beta-D-glucan synthase subunit FKS1p
Candida albicans [25] = experiment: Selectivity ratio of Ki for Candida albicans 205 1,3-beta-D-glucan synthase subunit FKS1p T1933C mutant to Ki for Candida albicans SC5314 wild type 1,3-beta-D-glucan synthase subunit FKS1p
Candida albicans [26] = experiment: Selectivity ratio of Ki for Candida albicans 119 1,3-beta-D-glucan synthase subunit FKS1p T1921C mutant to Ki for Candida albicans SC5314 wild type 1,3-beta-D-glucan synthase subunit FKS1p
Candida albicans [27] = experiment: Activity at Candida albicans 194 1,3-beta-D-glucan synthase subunit FKS1p C1934T/G4082R mutant; outline: as §4
Candida albicans [28] = experiment: Selectivity ratio of Ki for Candida albicans A15 1,3-beta-D-glucan synthase subunit FKS1p T1933Y mutant to Ki for Candida albicans SC5314 wild type 1,3-beta-D-glucan synthase subunit FKS1p
Candida albicans [29] = experiment: Activity at Candida albicans 122 1,3-beta-D-glucan synthase subunit FKS1p C1946A mutant; outline: as §4
Candida albicans [30] = experiment: Activity at Candida albicans 2762 1,3-beta-D-glucan synthase subunit FKS1p T1922C mutant; outline: as §4

Compound | Km (Candida albicans [3]) | Vmax (Candida albicans [3]) | Ki [4] | MIC (Candida albicans [6]) | MIC (Candida albicans [8]) | Km (Candida albicans [9]) | Vmax (Candida albicans [9]) | Km (Candida albicans [10]) | Vmax (Candida albicans [10]) | MIC (Candida albicans [11]) | MIC (Candida albicans [12]) | IC50 [15] | Ki [15] | MIC (Candida albicans [16]) | IC50 [17] | Km (Candida albicans [18]) | Vmax (Candida albicans [18]) | Km (Candida albicans [19]) | Vmax (Candida albicans [19]) | MIC (Candida albicans [20]) | further results
CCCCCOc1ccc(-c2ccc(-c3ccc(C(=O)N[C@H]4C[C@@H](O)[C@@H](O)NC(=O)[C@@H]5[C@@H](O)[C@@H](C)CN5C(=O)[C@H]([C@@H](C)O)NC(=O)[C@H]([C@H](O)[C@@H](O)c5ccc(O)cc5)NC(=O)[C@@H]5C[C@@H](O)CN5C(=O)[C@H]([C@@H](C)O)NC4=O)cc3)cc2)cc1 [ANIDULAFUNGIN] ({pTerphenylCO(4''-OnC5H11)}-[Orn(4R-OH,5R-OH)]T[Hyp][hTyr(3S-OH,4S-OH)]T[Pro(3S-OH,4S-Me)]; lactam 1-C) | 102 µM | 6.04 nmol/min | 0.00133 µg/mL (≈ 0.00117 µM) | 0.03 µg/mL (≈ 0.0263 µM) | 0.06 µg/mL (≈ 0.0526 µM) | 32 µM | 1.22 nmol/min | 67 µM | 4.71 nmol/min | 0.83 µg/mL (≈ 0.728 µM) | 0.25 µg/mL | 2.622 µg/mL (≈ 2.3 µM) | 4.34233 µg/mL (≈ 3.81 µM) | 8 µg/mL | 0.1287 µg/mL (≈ 0.113 µM) | 89 µM | 5.87 nmol/min | 88 µM | 6.63 nmol/min | 4 µg/mL (≈ 3.51 µM) | Ratio Ki (Candida albicans [1]): > 100; Ratio Ki (Candida albicans [2]): > 100; IC50 [4]: 0.00089 µg/mL (≈ 0.000781 µM); Ratio Ki (Candida albicans [5]): > 100; Ratio Ki (Candida albicans [7]): > 100; Ratio Ki (Candida albicans [13]): > 100; Ratio Ki (Candida albicans [14]): > 100; MIC (Candida albicans [21]): 0.5 µg/mL; Ratio Ki (Candida albicans [22]): > 100; MIC (Candida albicans [23]): 0.44 µg/mL; Ratio Ki (Candida albicans [24]): > 100; Ratio Ki (Candida albicans [25]): > 100; Ratio Ki (Candida albicans [26]): > 100; Km (Candida albicans [27]): 61 µM; Vmax (Candida albicans [27]): 5.81 nmol/min; Ratio Ki (Candida albicans [28]): > 100; Km (Candida albicans [29]): 152 µM; Vmax (Candida albicans [29]): 1.95 nmol/min; Km (Candida albicans [30]): 108 µM; Vmax (Candida albicans [30]): 3.57 nmol/min
CC[C@H](C)C[C@H](C)CCCCCCCCC(=O)N[C@H]1C[C@@H](O)[C@@H](NCCN)NC(=O)[C@@H]2[C@@H](O)CCN2C(=O)[C@H]([C@H](O)CCN)NC(=O)[C@H]([C@H](O)[C@@H](O)c2ccc(O)cc2)NC(=O)[C@@H]2C[C@@H](O)CN2C(=O)[C@H]([C@@H](C)O)NC1=O [CASPOFUNGIN] | 102 µM | 6.04 nmol/min | 0.00297 µg/mL (≈ 0.00272 µM) | 0.21 µg/mL (≈ 0.192 µM) | 0.33 µg/mL (≈ 0.302 µM) | 32 µM | 1.22 nmol/min | 67 µM | 4.71 nmol/min | 2.67 µg/mL (≈ 2.44 µM) | 0.33 µg/mL | 1.091 µg/mL (≈ 0.998 µM) | 1.8176 µg/mL (≈ 1.66 µM) | 8 µg/mL | 0.2181 µg/mL (≈ 0.199 µM) | 89 µM | 5.87 nmol/min | 88 µM | 6.63 nmol/min | 8 µg/mL (≈ 7.32 µM) | MIC (Candida albicans [21]): 0.5 µg/mL; MIC (Candida albicans [23]): 0.5 µg/mL; Km (Candida albicans [27]): 61 µM; Vmax (Candida albicans [27]): 5.81 nmol/min; Km (Candida albicans [29]): 152 µM; Vmax (Candida albicans [29]): 1.95 nmol/min; Km (Candida albicans [30]): 108 µM; Vmax (Candida albicans [30]): 3.57 nmol/min
CCCCCOc1ccc(-c2cc(-c3ccc(C(=O)N[C@H]4C[C@@H](O)[C@@H](O)NC(=O)[C@@H]5[C@@H](O)[C@@H](C)CN5C(=O)[C@H]([C@H](O)CC(N)=O)NC(=O)[C@H]([C@H](O)[C@@H](O)c5ccc(O)c(OS(=O)(=O)O)c5)NC(=O)[C@@H]5C[C@@H](O)CN5C(=O)[C@H]([C@@H](C)O)NC4=O)cc3)no2)cc1 [MICAFUNGIN] (X1-[Orn(4R-OH,5R-OH)]T[Hyp][hTyr(3S-OH,4S-OH,3'-OSO3H)][Gln(3R-OH)][Pro(3S-OH,4S-Me)]; lactam 1-C) | 102 µM | 6.04 nmol/min | 0.02747 µg/mL (≈ 0.0216 µM) | 0.03 µg/mL (≈ 0.0236 µM) | 0.03 µg/mL (≈ 0.0236 µM) | 32 µM | 1.22 nmol/min | 67 µM | 4.71 nmol/min | 0.83 µg/mL (≈ 0.653 µM) | 0.5 µg/mL | 1.441 µg/mL (≈ 1.13 µM) | 4.40423 µg/mL (≈ 3.47 µM) | 8 µg/mL | 0.1773 µg/mL (≈ 0.14 µM) | 89 µM | 5.87 nmol/min | 88 µM | 6.63 nmol/min | 4 µg/mL (≈ 3.15 µM) | IC50 [4]: 0.0582 µg/mL (≈ 0.0458 µM); MIC (Candida albicans [21]): 0.5 µg/mL; MIC (Candida albicans [23]): 0.5 µg/mL; Km (Candida albicans [27]): 61 µM; Vmax (Candida albicans [27]): 5.81 nmol/min; Km (Candida albicans [29]): 152 µM; Vmax (Candida albicans [29]): 1.95 nmol/min; Km (Candida albicans [30]): 108 µM; Vmax (Candida albicans [30]): 3.57 nmol/min
